The values that follow come from ChEMBL document CHEMBL4043093, “2-Oxo-3, 4-dihydropyrimido[4, 5-d]pyrimidinyl derivatives as new irreversible pan fibroblast growth factor receptor (FGFR) inhibitors” (Eur J Med Chem, 2017).

Assay [1] deals with Tyrosine-protein kinase ABL2 (Homo sapiens) (UniProt P42684). Kind of assay: Inhibition of wild-type human ABL2 (A248 to G542 residues) expressed in Escherichia coli BL21 assessed as residual activity at 1000 nM after 30 mins by Kinomescan method relative to control. In a few lines: (§1)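 Single-point screen at a fixed 1 µM, run within a 456-kinase DiscoveRx KINOMEscan panel. Each kinase's read-out is Percent Control, i.e. signal relative to a control without compound. Hits were scored by a Percent Control < 35 cut-off, and an S(35) selectivity score was calculated across the non-mutant kinases.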

Assay [2] concerns the target G protein-coupled receptor kinase 3 (Homo sapiens) (UniProt P35626). The assay can be described thus: Inhibition of wild-type human full length GRK3 (M1 to L688 residues) expressed in HEK293 cells assessed as residual activity at 1000 nM after 30 mins by Kinomescan method relative to control. Type of assay: cell-based. The method in brief: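 Single-concentration screen at 1 µM across a 456-kinase KINOMEscan panel. The read-out is Percent Control for each kinase.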

Assay [3] addresses Tyrosine-protein kinase Fer (Homo sapiens) (UniProt P16591). Kind of assay: Inhibition of wild-type human partial length FER (S542 to T822 residues) expressed in Escherichia coli BL21 assessed as residual activity at 1000 nM after 30 mins by Kinomescan method relative to control.
In assay [4] the target is Cyclin-dependent kinase-like 1 (Homo sapiens) (UniProt Q00532). Kind of assay: Inhibition of wild-type human full length CDKL1 (M1 to I358 residues) expressed in HEK293 cells assessed as residual activity at 1000 nM after 30 mins by Kinomescan method relative to control. Type of assay: cell-based. The method in brief:
as §1

Assay [5] concerns the target Ephrin type-B receptor 2 (Homo sapiens) (UniProt P29323). The assay can be described thus: Inhibition of wild-type human partial length EPHB2 (I597 to L902 residues) expressed in Escherichia coli BL21 assessed as residual activity at 1000 nM after 30 mins by Kinomescan method relative to control.
Assay [6] has as its target Serine/threonine-protein kinase Nek5 (Homo sapiens) (UniProt Q6P3R8). The assay can be described thus: Inhibition of wild-type human partial length NEK5 (M1 to M279 residues) expressed in Escherichia coli BL21 assessed as residual activity at 1000 nM after 30 mins by Kinomescan method relative to control.
The target of assay [7] is BMP-2-inducible protein kinase (Homo sapiens) (UniProt Q9NSY1). The assay can be described thus: Inhibition of wild-type human partial length BIKE (S34 to N329 residues) expressed in Escherichia coli BL21 assessed as residual activity at 1000 nM after 30 mins by Kinomescan method relative to control.
Assay [8] concerns Tyrosine-protein kinase ABL1 (Homo sapiens), P00519 [F317L]. Kind of assay: Inhibition of human phosphorylated ABL1 F317L mutant (S229 to K512 residues) expressed in HEK293 cells assessed as residual activity at 1000 nM after 30 mins by Kinomescan method relative to control. In kind it is cell-based. In a few lines: as §1
In assay [9] the test system is Tyrosine-protein kinase ABL1 (Homo sapiens), P00519 [Q252H]. The assay can be described thus: Inhibition of human non-phosphorylated ABL1 Q252H mutant (S229 to K512 residues) expressed in HEK293 cells assessed as residual activity at 1000 nM after 30 mins by Kinomescan method relative to control. Type of assay: cell-based. The method in brief: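 KINOMEscan binding panel of 456 kinases, with the test compound at a single concentration of 1 µM. Read-out is Percent Control.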

For assay [10], the target named is Calcium/calmodulin-dependent protein kinase type 1 (Homo sapiens) (UniProt Q14012). Kind of assay: Inhibition of wild-type human full length CAMK1 (M1 to L370 residues) expressed in Escherichia coli BL21 assessed as residual activity at 1000 nM after 30 mins by Kinomescan method relative to control. The method in brief:
as §1

Assay [11] deals with Hepatocyte growth factor receptor (Homo sapiens) (UniProt P08581). Kind of assay: Inhibition of wild-type human partial length MET (D1010 to S1367 residues) expressed in Escherichia coli BL21 assessed as residual activity at 1000 nM after 30 mins by Kinomescan method relative to control.
Hepatocyte growth factor receptor (Homo sapiens), sequence (P08581 whole entry, the tested form may be a part): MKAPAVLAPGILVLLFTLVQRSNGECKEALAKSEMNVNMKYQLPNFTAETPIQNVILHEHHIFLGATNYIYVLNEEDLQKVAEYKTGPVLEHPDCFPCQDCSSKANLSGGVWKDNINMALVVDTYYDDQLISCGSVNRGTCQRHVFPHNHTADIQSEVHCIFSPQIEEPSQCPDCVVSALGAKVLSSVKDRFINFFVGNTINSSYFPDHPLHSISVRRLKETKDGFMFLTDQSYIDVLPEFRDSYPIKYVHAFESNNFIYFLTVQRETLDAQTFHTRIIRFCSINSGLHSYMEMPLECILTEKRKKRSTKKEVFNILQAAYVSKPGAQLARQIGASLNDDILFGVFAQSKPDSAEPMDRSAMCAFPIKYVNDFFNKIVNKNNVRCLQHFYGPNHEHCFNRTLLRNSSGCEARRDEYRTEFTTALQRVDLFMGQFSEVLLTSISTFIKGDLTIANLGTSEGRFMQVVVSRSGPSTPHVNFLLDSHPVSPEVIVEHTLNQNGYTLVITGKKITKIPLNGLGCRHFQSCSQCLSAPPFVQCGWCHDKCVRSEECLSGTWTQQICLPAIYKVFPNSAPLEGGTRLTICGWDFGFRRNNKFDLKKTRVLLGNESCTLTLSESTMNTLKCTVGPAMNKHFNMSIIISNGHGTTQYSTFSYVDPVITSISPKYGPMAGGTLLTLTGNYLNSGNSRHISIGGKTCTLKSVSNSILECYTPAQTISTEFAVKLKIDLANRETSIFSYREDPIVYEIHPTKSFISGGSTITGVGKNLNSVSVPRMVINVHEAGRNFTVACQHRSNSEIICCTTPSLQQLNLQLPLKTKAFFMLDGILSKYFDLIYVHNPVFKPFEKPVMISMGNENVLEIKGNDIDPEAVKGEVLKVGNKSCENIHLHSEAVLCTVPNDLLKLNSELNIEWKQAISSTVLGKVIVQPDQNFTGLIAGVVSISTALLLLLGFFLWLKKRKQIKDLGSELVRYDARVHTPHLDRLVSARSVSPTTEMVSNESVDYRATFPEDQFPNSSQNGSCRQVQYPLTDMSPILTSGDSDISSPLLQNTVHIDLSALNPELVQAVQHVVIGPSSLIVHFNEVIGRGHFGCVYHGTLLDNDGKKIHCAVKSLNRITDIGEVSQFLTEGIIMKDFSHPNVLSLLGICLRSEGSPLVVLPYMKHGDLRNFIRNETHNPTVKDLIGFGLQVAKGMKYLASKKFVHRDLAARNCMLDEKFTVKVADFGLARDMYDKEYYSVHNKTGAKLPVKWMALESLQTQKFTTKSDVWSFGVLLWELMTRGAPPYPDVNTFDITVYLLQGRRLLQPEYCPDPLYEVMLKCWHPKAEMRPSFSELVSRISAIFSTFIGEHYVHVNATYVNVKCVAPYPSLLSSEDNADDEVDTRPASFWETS
Assay [12] addresses Cyclin-dependent kinase-like 3 (Homo sapiens) (UniProt Q8IVW4). Kind of assay: Inhibition of wild-type human partial length CDKL3 (M1 to D327 residues) expressed in Escherichia coli BL21 assessed as residual activity at 1000 nM after 30 mins by Kinomescan method relative to control.
The target in assay [13] is Serine/threonine-protein kinase PLK2 (Homo sapiens) (UniProt Q9NYY3). Kind of assay: Inhibition of wild-type human partial length PLK2 (H58 to F354 residues) expressed in HEK293 cells assessed as residual activity at 1000 nM after 30 mins by Kinomescan method relative to control. Type of assay: cell-based.
Assay [14] deals with NUAK family SNF1-like kinase 2 (Homo sapiens) (UniProt Q9H093). Kind of assay: Inhibition of wild-type human partial length SNARK (P22 to A333 residues) expressed in HEK293 cells assessed as residual activity at 1000 nM after 30 mins by Kinomescan method relative to control. Type of assay: cell-based.
NUAK family SNF1-like kinase 2 (Homo sapiens), sequence (Q9H093 whole entry, the tested form may be a part): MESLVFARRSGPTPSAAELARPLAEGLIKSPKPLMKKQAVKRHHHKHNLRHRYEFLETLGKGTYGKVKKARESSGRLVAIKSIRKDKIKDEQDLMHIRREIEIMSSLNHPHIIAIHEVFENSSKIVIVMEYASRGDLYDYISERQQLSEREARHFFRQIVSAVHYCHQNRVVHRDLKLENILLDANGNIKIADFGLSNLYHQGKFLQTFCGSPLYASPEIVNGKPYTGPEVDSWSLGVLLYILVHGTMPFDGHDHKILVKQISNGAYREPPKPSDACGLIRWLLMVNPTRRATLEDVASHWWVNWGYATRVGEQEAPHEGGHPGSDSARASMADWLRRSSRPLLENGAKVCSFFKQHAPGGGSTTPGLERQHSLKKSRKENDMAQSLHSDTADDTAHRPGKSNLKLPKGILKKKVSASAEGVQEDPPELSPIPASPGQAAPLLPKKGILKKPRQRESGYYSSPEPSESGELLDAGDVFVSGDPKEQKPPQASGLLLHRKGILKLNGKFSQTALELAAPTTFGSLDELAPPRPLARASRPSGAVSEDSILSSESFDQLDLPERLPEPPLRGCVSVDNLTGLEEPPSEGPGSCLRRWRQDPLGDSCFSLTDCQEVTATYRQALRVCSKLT
Assay [15] deals with Tyrosine-protein kinase receptor Tie-1 (Homo sapiens) (UniProt P35590). Kind of assay: Inhibition of wild-type human partial length TIE1 (T819 to A1138 residues) expressed in Escherichia coli BL21 assessed as residual activity at 1000 nM after 30 mins by Kinomescan method relative to control.
Tyrosine-protein kinase receptor Tie-1 (Homo sapiens), sequence (P35590 whole entry, the tested form may be a part): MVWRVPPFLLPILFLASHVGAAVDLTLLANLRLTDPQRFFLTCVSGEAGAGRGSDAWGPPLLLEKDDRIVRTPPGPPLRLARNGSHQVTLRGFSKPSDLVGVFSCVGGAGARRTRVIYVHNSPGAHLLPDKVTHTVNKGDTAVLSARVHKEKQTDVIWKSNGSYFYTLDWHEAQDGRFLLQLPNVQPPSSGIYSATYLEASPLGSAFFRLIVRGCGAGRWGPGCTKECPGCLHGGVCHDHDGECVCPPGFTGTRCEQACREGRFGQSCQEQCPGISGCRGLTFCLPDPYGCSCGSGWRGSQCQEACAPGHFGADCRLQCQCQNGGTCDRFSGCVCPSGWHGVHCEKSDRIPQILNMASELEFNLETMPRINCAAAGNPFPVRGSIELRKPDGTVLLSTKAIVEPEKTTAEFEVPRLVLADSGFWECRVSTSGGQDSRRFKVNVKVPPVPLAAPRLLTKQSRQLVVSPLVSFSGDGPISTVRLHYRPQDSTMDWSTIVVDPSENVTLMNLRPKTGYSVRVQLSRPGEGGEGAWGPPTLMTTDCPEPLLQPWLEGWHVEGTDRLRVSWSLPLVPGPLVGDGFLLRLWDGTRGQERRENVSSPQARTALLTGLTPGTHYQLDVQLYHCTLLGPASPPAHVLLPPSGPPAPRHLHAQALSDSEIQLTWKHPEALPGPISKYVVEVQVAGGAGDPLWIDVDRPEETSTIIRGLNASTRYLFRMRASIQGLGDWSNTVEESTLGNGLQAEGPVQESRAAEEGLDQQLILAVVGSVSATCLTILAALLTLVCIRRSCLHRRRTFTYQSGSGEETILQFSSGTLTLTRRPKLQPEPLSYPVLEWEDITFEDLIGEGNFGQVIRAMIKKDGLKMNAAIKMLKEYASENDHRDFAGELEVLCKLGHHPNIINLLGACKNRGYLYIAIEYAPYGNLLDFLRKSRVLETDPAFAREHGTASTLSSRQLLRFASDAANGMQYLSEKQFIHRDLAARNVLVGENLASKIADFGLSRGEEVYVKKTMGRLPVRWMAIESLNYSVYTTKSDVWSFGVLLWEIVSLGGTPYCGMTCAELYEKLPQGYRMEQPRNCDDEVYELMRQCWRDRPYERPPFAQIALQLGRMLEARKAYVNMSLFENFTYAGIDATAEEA
Assay [16] deals with Serine/threonine-protein kinase MAK (Homo sapiens) (UniProt P20794). Kind of assay: Inhibition of wild-type human partial length MAK (M1 to P314 residues) expressed in Escherichia coli BL21 assessed as residual activity at 1000 nM after 30 mins by Kinomescan method relative to control.
For assay [17], the target named is Hormonally up-regulated neu tumor-associated kinase (Homo sapiens) (UniProt P57058). The assay can be described thus: Inhibition of wild-type human partial length HUNK (A31 to K354 residues) expressed in Escherichia coli BL21 assessed as residual activity at 1000 nM after 30 mins by Kinomescan method relative to control.
Hormonally up-regulated neu tumor-associated kinase (Homo sapiens), sequence (P57058 whole entry, the tested form may be a part): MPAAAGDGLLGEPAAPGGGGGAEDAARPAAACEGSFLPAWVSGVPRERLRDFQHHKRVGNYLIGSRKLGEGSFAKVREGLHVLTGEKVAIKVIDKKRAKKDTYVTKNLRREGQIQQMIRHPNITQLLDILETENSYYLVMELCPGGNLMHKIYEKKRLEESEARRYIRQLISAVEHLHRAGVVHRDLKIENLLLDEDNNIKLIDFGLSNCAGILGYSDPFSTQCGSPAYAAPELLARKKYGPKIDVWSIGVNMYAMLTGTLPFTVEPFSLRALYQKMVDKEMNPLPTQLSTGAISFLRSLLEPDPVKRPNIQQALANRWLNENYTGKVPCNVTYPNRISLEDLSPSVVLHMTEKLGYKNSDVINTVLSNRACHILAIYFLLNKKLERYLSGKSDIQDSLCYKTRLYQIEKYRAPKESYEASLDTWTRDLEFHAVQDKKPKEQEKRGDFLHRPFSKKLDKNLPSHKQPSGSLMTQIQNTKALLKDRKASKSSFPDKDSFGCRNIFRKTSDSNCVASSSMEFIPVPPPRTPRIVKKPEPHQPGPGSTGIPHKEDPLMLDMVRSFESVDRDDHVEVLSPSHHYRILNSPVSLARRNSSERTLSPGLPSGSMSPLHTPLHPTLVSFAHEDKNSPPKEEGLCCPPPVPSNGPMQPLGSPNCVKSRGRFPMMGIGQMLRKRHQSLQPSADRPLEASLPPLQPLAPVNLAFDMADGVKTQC
In assay [18] the target is Cyclin-dependent kinase 3 (Homo sapiens) (UniProt Q00526). Kind of assay: Inhibition of wild-type human full length CDK3 (M1 to H305 residues) expressed in Escherichia coli BL21 assessed as residual activity at 1000 nM after 30 mins by Kinomescan method relative to control. The method in brief: as §1
Cyclin-dependent kinase 3 (Homo sapiens), sequence (Q00526 whole entry, looked up, the tested form may be a part): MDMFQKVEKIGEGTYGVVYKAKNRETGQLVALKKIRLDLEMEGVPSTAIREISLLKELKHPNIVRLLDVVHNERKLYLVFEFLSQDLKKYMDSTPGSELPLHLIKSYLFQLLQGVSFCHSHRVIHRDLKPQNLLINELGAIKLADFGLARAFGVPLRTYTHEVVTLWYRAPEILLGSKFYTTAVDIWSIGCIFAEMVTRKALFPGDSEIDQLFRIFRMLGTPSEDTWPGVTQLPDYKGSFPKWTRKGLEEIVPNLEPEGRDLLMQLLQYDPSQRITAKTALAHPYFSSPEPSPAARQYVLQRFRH
The target in assay [19] is Calcium/calmodulin-dependent protein kinase kinase 2 (Homo sapiens) (UniProt Q96RR4). The assay can be described thus: Inhibition of wild-type human partial length CAMKK2 (D65 to V471 residues) expressed in Escherichia coli BL21 assessed as residual activity at 1000 nM after 30 mins by Kinomescan method relative to control.
Assay [20] addresses Ephrin type-B receptor 4 (Homo sapiens) (UniProt P54760). The assay can be described thus: Inhibition of wild-type human partial length EPHB4 (H585 to G892 residues) expressed in Escherichia coli BL21 assessed as residual activity at 1000 nM after 30 mins by Kinomescan method relative to control.
A short description of assay [21]: Antiproliferative activity against human FGFR2-amplified SUM52 cells after 5 days by SRB assay. The note with it: SUM52, 120 h. On the technique in general: In SRB staining, fixed cells bind dye roughly in proportion to their protein.
In assay [22] the target is Serine/threonine-protein kinase LATS1 (Homo sapiens) (UniProt O95835). The assay can be described thus: Inhibition of wild-type human partial length LATS1 (Q678 to V1130 residues) expressed in Escherichia coli BL21 assessed as residual activity at 1000 nM after 30 mins by Kinomescan method relative to control.

Cyclin-dependent kinase-like 1 (Homo sapiens), sequence (Q00532 whole entry, the tested form may be a part): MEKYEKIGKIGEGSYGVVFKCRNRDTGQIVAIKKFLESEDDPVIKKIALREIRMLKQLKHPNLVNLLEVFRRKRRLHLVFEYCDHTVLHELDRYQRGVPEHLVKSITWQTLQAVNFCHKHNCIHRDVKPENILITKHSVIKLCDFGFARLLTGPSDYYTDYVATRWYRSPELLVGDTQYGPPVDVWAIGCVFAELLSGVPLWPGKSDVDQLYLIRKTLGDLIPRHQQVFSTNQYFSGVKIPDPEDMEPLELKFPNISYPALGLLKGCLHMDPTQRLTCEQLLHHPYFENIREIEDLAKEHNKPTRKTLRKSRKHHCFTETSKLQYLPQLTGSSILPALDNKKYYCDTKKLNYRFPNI
Calcium/calmodulin-dependent protein kinase type 1 (Homo sapiens), sequence (Q14012 whole entry, looked up, the tested form may be a part): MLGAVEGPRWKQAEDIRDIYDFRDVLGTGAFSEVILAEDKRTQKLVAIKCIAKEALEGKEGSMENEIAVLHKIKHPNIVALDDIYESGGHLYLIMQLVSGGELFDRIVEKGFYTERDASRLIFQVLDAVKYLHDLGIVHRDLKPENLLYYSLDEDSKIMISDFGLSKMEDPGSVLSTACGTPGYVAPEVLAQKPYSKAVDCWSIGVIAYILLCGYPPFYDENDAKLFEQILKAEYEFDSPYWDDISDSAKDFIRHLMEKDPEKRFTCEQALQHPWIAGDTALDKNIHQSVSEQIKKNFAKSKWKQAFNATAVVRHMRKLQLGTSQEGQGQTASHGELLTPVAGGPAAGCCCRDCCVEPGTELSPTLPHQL

The IC50 is the concentration that inhibits the measured activity by half. As for `COc1cc(OC)c(Cl)c(N2Cc3cnc(Nc4ccc(F)cc4)nc3N(C3CCN(C(=O)/C=C/CN(C)C)CC3)C2=O)c1Cl`, the Activity in assay [1] turned out to be 26%; in assay [2], 100%; in assay [3] it was 67%; in assay [4], 96%; in [5], 99%; in assay [6], 14%. For the same compound, the Activity turned out to be 100% in [7]; 64% in [8]; 33% in assay [9]; 100% in assay [10]; 96% in [11]; 89% in [12]. In addition, the Activity in assay [13] came to 100%; in [14], 89%; in assay [15] it was 19%; in [16], 100%; in assay [17] it was 100%; in assay [18], 97%. The values for the Activity in assay [19], in [20] and in assay [22] were 99%, 100% and 100%, respectively. Besides, the concentration for half-maximal inhibition (IC50) in [21] was found to be 0.77 nM.
